Measurements from ChEMBL document CHEMBL4387744, “Discovery of conolidine derivative DS39201083 as a potent novel analgesic without mu opioid agonist activity” (Bioorg Med Chem Lett, 2019).

Legend:
Mus musculus [1] = assay: Analgesic activity in Slc:ddY mouse assessed as inhibition of acetic acid-induced writhings at 30 mg/kg, po relative to control; assay type: functional
How it was run: (§1)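 Acetic acid-induced writhing in Slc:ddY mice after oral dosing. Read-out is reduction (% inhibition) of writhing behaviour. ED50 calculated from the dose-response curve of analgesic activity at 10, 30 and 100 mpk.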

[2] = Distribution coefficient between 1-octanol and phosphate buffer, logD of the compound in pH 7.4 buffer; assay type: physicochemical; conditions: 1-octanol/phosphate buffer
How it was run: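 Log D measured as partitioning between 1-octanol and phosphate-buffered saline at pH 7.4.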

Mus musculus [3] = species on record: Mus musculus; assay: Analgesic activity in Slc:ddY mouse assessed as inhibition of acetic acid-induced writhings; assay type: functional; how it was run: as §1
Mus musculus [4] = assay: Analgesic activity in Slc:ddY mouse assessed as reduction in sum of the time spent in paw licking or biting responses during phase 1 at 30 mg/kg, po dosed 30 mins before formalin injection by formalin test relative to control; assay type: functional
How it was run: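 Formalin test in Slc:ddY mice (n = 8). Compound given p.o. at 30 mg/kg; 30 min later 3.5% formalin (20 μL) injected into the hind paw pad. Read-out is the reduction in summed paw licking and biting time over the first 10 min after injection (initial phase).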

Mu-type opioid receptor [5] = target: T1, Mu-type opioid receptor (Homo sapiens, UniProt P35372); assay: Displacement of [3H]-diprenorphine from MOR (unknown origin); assay type: ADME
T1 sequence (P35372 whole entry): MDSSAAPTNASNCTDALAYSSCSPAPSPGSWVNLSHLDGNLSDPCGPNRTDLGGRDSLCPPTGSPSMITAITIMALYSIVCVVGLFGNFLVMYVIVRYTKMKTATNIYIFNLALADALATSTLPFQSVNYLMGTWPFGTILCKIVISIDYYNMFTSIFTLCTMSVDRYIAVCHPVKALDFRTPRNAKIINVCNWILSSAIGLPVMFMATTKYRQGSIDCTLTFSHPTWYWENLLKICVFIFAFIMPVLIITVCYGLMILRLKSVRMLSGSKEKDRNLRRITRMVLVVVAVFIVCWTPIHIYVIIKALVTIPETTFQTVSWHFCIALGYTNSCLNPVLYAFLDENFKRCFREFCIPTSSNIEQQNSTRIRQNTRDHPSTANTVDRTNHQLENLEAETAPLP

Mu-type opioid receptor [6] = target: T1, Mu-type opioid receptor; assay: Agonist activity at human mu opioid receptor expressed in CHO cells by cAMP assay; assay type: cell-based
How it was run: (§2)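 Human MOR expressed in CHO cells; cAMP read-out. EC50 derived from the cAMP response.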

Mu-type opioid receptor [7] = target: T1, Mu-type opioid receptor; assay: Agonist activity at human mu opioid receptor expressed in CHO cells by cAMP assay relative to DAMGO; assay type: cell-based; how it was run: as §2
[8] = AUC in ddY mouse 10 mg/kg, po; assay type: ADME, organism-based; conditions: in vivo
How it was run: (§3)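 Plasma pharmacokinetics in ddY mice after a single oral dose of 10 mg/kg, given as a 0.5 w/v% methylcellulose suspension. Reported values are the average of three.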

[9] = Cmax in ddY mouse 10 mg/kg, po; assay type: ADME, organism-based; design: dose 10 mg/kg, route oral; conditions: in vivo; how it was run: as §3
[10] = Half life in ddY mouse 10 mg/kg, po; assay type: ADME, organism-based; conditions: in vivo; how it was run: as §3
Mus musculus [11] = assay: Analgesic activity in Slc:ddY mouse assessed as inhibition of acetic acid-induced writhings at 3 mg/kg, po relative to control; assay type: functional
Mus musculus [12] = assay: Analgesic activity in Slc:ddY mouse assessed as inhibition of acetic acid-induced writhings at 10 mg/kg, po relative to control; assay type: functional; how it was run: as §1

C/C=C1\CN2CCC1C(=O)c1[nH]c3ccccc3c1C2 (racemic)
inhibition in vivo at 30 mg/kg (Mus musculus [1]): 18%
logD [2]: 3.3

C/C=C1/CN2CC[C@H]1C(=O)c1[nH]c3ccccc3c1C2.O=S(=O)(O)O
inhibition in vivo at 30 mg/kg (Mus musculus [1]): 49%
logD [2]: 2.8
ED50 (Mus musculus [3]): 32 mg/kg
inhibition in vivo at 30 mg/kg (Mus musculus [4]): 43%
IC50 (Mu-type opioid receptor [5]): 70 µM
EC50 (Mu-type opioid receptor [6]): > 100 µM
Emax (Mu-type opioid receptor [7]): 13%

C/C=C1/CN2CCC1C(=O)c1[nH]c3cc(OC)ccc3c1C2 (racemic)
inhibition in vivo at 30 mg/kg (Mus musculus [1]): 31%
logD [2]: 3.1

C/C=C1/CN2CCC1C(=O)c1[nH]c3cccc(OC)c3c1C2 (racemic)
inhibition in vivo at 30 mg/kg (Mus musculus [1]): 42%
logD [2]: 3.4

CC/C=C1/CN2CCC1C(=O)c1[nH]c3ccccc3c1C2 (racemic)
inhibition in vivo at 30 mg/kg (Mus musculus [1]): 0%

C/C=C1/CN2CCC1C(=O)c1c(c3ccccc3n1C)C2 (racemic)
inhibition in vivo at 30 mg/kg (Mus musculus [1]): 30%
logD [2]: 3.5

CC12CCN(CC1)Cc1c([nH]c3ccccc13)C2=O.O=S(=O)(O)O
inhibition in vivo at 30 mg/kg (Mus musculus [1]): 90 to 94%
logD [2]: 2.5
AUC [8]: 3.21 µM·h
Cmax [9]: 1250 nM
half-life [10]: 2.33 h
ED50 (Mus musculus [3]): 7.8 mg/kg
inhibition in vivo at 30 mg/kg (Mus musculus [4]): 92%
IC50 (Mu-type opioid receptor [5]): 71 µM
EC50 (Mu-type opioid receptor [6]): > 100 µM
Emax (Mu-type opioid receptor [7]): 12%
inhibition in vivo at 3 mg/kg (Mus musculus [11]): 23%
inhibition in vivo at 10 mg/kg (Mus musculus [12]): 52%

CCC1CN2CCC1C(=O)c1[nH]c3ccccc3c1C2 (mixture of isomers)
inhibition in vivo at 30 mg/kg (Mus musculus [1]): 50%

O=C1c2[nH]c3ccccc3c2CN2CCC1CC2
inhibition in vivo at 30 mg/kg (Mus musculus [1]): 73%
logD [2]: 1.8
AUC [8]: 2.26 µM·h
Cmax [9]: 1160 nM
half-life [10]: 1.17 h
ED50 (Mus musculus [3]): 11 mg/kg
IC50 (Mu-type opioid receptor [5]): > 100 µM
EC50 (Mu-type opioid receptor [6]): > 100 µM
Emax (Mu-type opioid receptor [7]): 13%

C/C=C1/CN2CCC1C(=O)c1[nH]c3ccc(OC)cc3c1C2 (racemic)
inhibition in vivo at 30 mg/kg (Mus musculus [1]): 3%
logD [2]: 3.1

CCC12CCN(CC1)Cc1c([nH]c3ccccc13)C2=O.O=S(=O)(O)O
inhibition in vivo at 30 mg/kg (Mus musculus [1]): 48%
logD [2]: 3
AUC [8]: 1.02 µM·h
Cmax [9]: 710 nM
half-life [10]: 1.28 h

C/C=C1/CN2CCC1C(=O)c1[nH]c3ccccc3c1C2 (racemic)
inhibition in vivo at 30 mg/kg (Mus musculus [1]): 49%

C/C=C1/CN2CCC1C(=O)c1[nH]c3c(OC)cccc3c1C2 (racemic)
inhibition in vivo at 30 mg/kg (Mus musculus [1]): 34%
logD [2]: 3.3
